Results from ChEMBL document CHEMBL4354800, “Amphiphilic nebramine-based hybrids Rescue legacy antibiotics from intrinsic resistance in multidrug-resistant Gram-negative bacilli” (Eur J Med Chem, 2019).

Columns and labels:
Klebsiella pneumoniae [1] = assay: Synergistic antibacterial activity against Klebsiella pneumoniae 116381 assessed as fractional inhibitory concentration index in presence of minocycline incubated for 18 hrs by broth dilution method; type: functional
How it was run: (§1)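 Checkerboard titration of the adjuvant against the antibiotic, run under the CLSI microdilution conditions (MHB, 5 × 10^5 CFU/mL, 18 h, 37 °C). Each agent's FIC is its MIC in combination divided by its MIC alone; FICI is the sum of the two FICs. FICI ≤0.5 was read as synergy, >0.5–4.0 as no interaction, and >4.0 as antagonism.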

Pseudomonas aeruginosa [2] = assay: Synergistic antibacterial activity against MDR/XDR Pseudomonas aeruginosa isolate PA259-96918 harboring T83I mutant assessed as fractional inhibitory concentration index in presence of rifampicin incubated for 18 hrs by broth microdilution method; type: functional
How it was run: (§2)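 Checkerboard synergy assay. Antibiotic and adjuvant in twofold dilutions in Mueller-Hinton broth. Inoculum 5 × 10^5 CFU/mL from a 0.5 McFarland suspension, 18 h at 37 °C, MIC read by turbidity and confirmed at 590 nm. FIC = MIC in combination / MIC alone for each agent, FICI = sum. Interpreted as ≤0.5 synergy, 0.5–4 no interaction, >4 antagonism.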

Pseudomonas aeruginosa [3] = assay: Synergistic antibacterial activity against MDR/XDR Pseudomonas aeruginosa isolate 100036 harboring GyrA T83I mutant assessed as fractional inhibitory concentration index in presence of moxifloxacin incubated for 18 hrs by broth microdilution method; type: functional; how it was run: as §2
Pseudomonas aeruginosa [4] = assay: Antimicrobial activity against MDR/XDR Pseudomonas aeruginosa isolate 100036 harboring GyrA Thr83Ile mutant incubated for 18 hrs by broth microdilution method; type: functional; conditions: isolate 100036, 18 h
How it was run: (§3)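 Broth microdilution per CLSI: overnight cultures set to 0.5 McFarland in saline, diluted 1:50 in Mueller-Hinton broth to a final 5 × 10^5 CFU/mL, added to 2-fold serial dilutions, incubated 18 h at 37 °C; MIC is the lowest concentration without visible turbidity, confirmed at 590 nm.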

Enterobacter cloacae [5] = assay: Synergistic antibacterial activity against Enterobacter cloacae 117029 assessed as fractional inhibitory concentration index in presence of rifampicin incubated for 18 hrs by broth dilution method; type: functional; how it was run: as §1
Pseudomonas aeruginosa [6] = assay: Synergistic antibacterial activity against MDR/XDR Pseudomonas aeruginosa isolate PA260-97103 harboring GyrA T83I mutant assessed as fractional inhibitory concentration index in presence of ciprofloxacin incubated for 18 hrs by broth microdilution method; type: functional; how it was run: as §2
Pseudomonas aeruginosa [7] = assay: Antimicrobial activity against wild type Pseudomonas aeruginosa PAO1 incubated for 18 hrs by broth microdilution method; type: functional; conditions: PAO1, 18 h; how it was run: as §3
Pseudomonas aeruginosa [8] = assay: Synergistic antibacterial activity against MDR/XDR Pseudomonas aeruginosa isolate PA259-96918 harboring GyrA T83I mutant assessed as fractional inhibitory concentration index in presence of moxifloxacin incubated for 18 hrs by broth microdilution method; type: functional; how it was run: as §2
Pseudomonas aeruginosa [9] = assay: Synergistic antibacterial activity against MDR/XDR Pseudomonas aeruginosa isolate 91433 devoid of GyrA T83I mutant assessed as fractional inhibitory concentration index in presence of minocycline incubated for 18 hrs by broth microdilution method; type: functional; how it was run: as §2
Pseudomonas aeruginosa [10] = assay: Synergistic antibacterial activity against MDR/XDR Pseudomonas aeruginosa isolate 101243 devoid of GyrA T83I mutant assessed as fractional inhibitory concentration index in presence of rifampicin incubated for 18 hrs by broth microdilution method; type: functional; how it was run: as §2
Pseudomonas aeruginosa [11] = assay: Synergistic antibacterial activity against wild type Pseudomonas aeruginosa PAO1 assessed as fractional inhibitory concentration index in presence of moxifloxacin incubated for 18 hrs by broth microdilution method; type: functional; how it was run: as §2
Pseudomonas aeruginosa [12] = assay: Antimicrobial activity against MDR/XDR Pseudomonas aeruginosa isolate PA260-97103 harboring GyrA Thr83Ile mutant incubated for 18 hrs by broth microdilution method; type: functional; conditions: isolate PA260-97103, 18 h; how it was run: as §3
Pseudomonas aeruginosa [13] = assay: Synergistic antibacterial activity against MDR/XDR Pseudomonas aeruginosa isolate PA264-104354 harboring T83I mutant assessed as fractional inhibitory concentration index in presence of rifampicin incubated for 18 hrs by broth microdilution method; type: functional; how it was run: as §2
Pseudomonas aeruginosa [14] = assay: Synergistic antibacterial activity against wild type Pseudomonas aeruginosa PAO1 assessed as fractional inhibitory concentration index in presence of rifampicin incubated for 18 hrs by broth microdilution method; type: functional; how it was run: as §2
Pseudomonas aeruginosa [15] = assay: Synergistic antibacterial activity against MDR/XDR Pseudomonas aeruginosa isolate 101243 devoid of GyrA T83I mutant assessed as fractional inhibitory concentration index in presence of minocycline incubated for 18 hrs by broth microdilution method; type: functional; how it was run: as §2
Pseudomonas aeruginosa [16] = assay: Synergistic antibacterial activity against MDR/XDR Pseudomonas aeruginosa isolate PA262-101856 harboring GyrA T83I mutant assessed as fractional inhibitory concentration index in presence of rifampicin incubated for 18 hrs by broth microdilution method; type: functional; how it was run: as §2
Pseudomonas aeruginosa [17] = assay: Synergistic antibacterial activity against MDR/XDR Pseudomonas aeruginosa isolate PA259-96918 harboring GyrAT83I mutant assessed as fractional inhibitory concentration index in presence of minocycline incubated for 18 hrs by broth microdilution method; type: functional; how it was run: as §2
[18] = Retention time of the compound by HPLC analysis; type: physicochemical
Enterobacter cloacae [19] = assay: Synergistic antibacterial activity against Enterobacter cloacae 117029 assessed as fractional inhibitory concentration index in presence of minocycline incubated for 18 hrs by broth dilution method; type: functional; how it was run: as §1
Pseudomonas aeruginosa [20] = assay: Antimicrobial activity against MDR/XDR Pseudomonas aeruginosa isolate PA259-96918 harboring GyrA Thr83Ile mutant incubated for 18 hrs by broth microdilution method; type: functional; conditions: isolate PA259-96918, 18 h; how it was run: as §3
Enterobacter cloacae [21] = assay: Antimicrobial activity against Enterobacter cloacae 117029 incubated for 18 hrs by broth dilution method; type: functional; conditions: Enterobacter cloacae, 117029, 18 h
How it was run: (§4)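 CLSI broth microdilution. Overnight cultures were adjusted to 0.5 McFarland in saline, diluted 1:50 in Mueller-Hinton broth, and inoculated at a final 5 × 10^5 CFU/mL. Compounds were tested as 2-fold serial dilutions and incubated 18 h at 37 °C. MIC was the lowest concentration with no visible turbidity, confirmed by absorbance at 590 nm.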

HEK293 = assay: Cytotoxicity against HEK293 cells at 50 uM incubated for 48 hrs by PrestoBlue dye based fluorescence assay; type: cell-based; conditions: human, hek293, 48 h
Klebsiella pneumoniae [22] = assay: Antimicrobial activity against Klebsiella pneumoniae 116381 incubated for 18 hrs by broth dilution method; type: functional; conditions: Klebsiella pneumoniae, 116381, 18 h; how it was run: as §4
Pseudomonas aeruginosa [23] = assay: Synergistic antibacterial activity against MDR/XDR Pseudomonas aeruginosa isolate PA264-104354 harboring GyrA T83I mutant assessed as fractional inhibitory concentration index in presence of minocycline incubated for 18 hrs by broth microdilution method; type: functional; how it was run: as §2
Pseudomonas aeruginosa [24] = assay: Synergistic antibacterial activity against wild type Pseudomonas aeruginosa PAO1 assessed as fractional inhibitory concentration index in presence of minocycline incubated for 18 hrs by broth microdilution method; type: functional; how it was run: as §1
Pseudomonas aeruginosa [25] = assay: Synergistic antibacterial activity against MDR/XDR Pseudomonas aeruginosa isolate PA262-101856 harboring GyrA T83I mutant assessed as fractional inhibitory concentration index in presence of moxifloxacin incubated for 18 hrs by broth microdilution method; type: functional; how it was run: as §2
Klebsiella pneumoniae [26] = assay: Synergistic antibacterial activity against Klebsiella pneumoniae 116381 assessed as fractional inhibitory concentration index in presence of rifampicin incubated for 18 hrs by broth dilution method; type: functional; how it was run: as §1
Pseudomonas aeruginosa [27] = assay: Antimicrobial activity against MDR/XDR Pseudomonas aeruginosa isolate 101885 harboring GyrA Thr83Ile mutant incubated for 18 hrs by broth microdilution method; type: functional; conditions: isolate 101885, 18 h; how it was run: as §3

Compound | fractional inhibitory concentration index (FICI) (Klebsiella pneumoniae [1]) | fractional inhibitory concentration index (FICI) (Pseudomonas aeruginosa [2]) | fractional inhibitory concentration index (FICI) (Pseudomonas aeruginosa [3]) | MIC (Pseudomonas aeruginosa [4]) [µg/mL] | fractional inhibitory concentration index (FICI) (Enterobacter cloacae [5]) | fractional inhibitory concentration index (FICI) (Pseudomonas aeruginosa [6]) | MIC (Pseudomonas aeruginosa [7]) [µg/mL] | fractional inhibitory concentration index (FICI) (Pseudomonas aeruginosa [8]) | fractional inhibitory concentration index (FICI) (Pseudomonas aeruginosa [9]) | fractional inhibitory concentration index (FICI) (Pseudomonas aeruginosa [10]) | fractional inhibitory concentration index (FICI) (Pseudomonas aeruginosa [11]) | MIC (Pseudomonas aeruginosa [12]) [µg/mL] | fractional inhibitory concentration index (FICI) (Pseudomonas aeruginosa [13]) | fractional inhibitory concentration index (FICI) (Pseudomonas aeruginosa [14]) | fractional inhibitory concentration index (FICI) (Pseudomonas aeruginosa [15]) | fractional inhibitory concentration index (FICI) (Pseudomonas aeruginosa [16]) | fractional inhibitory concentration index (FICI) (Pseudomonas aeruginosa [17]) | Retention_time [18] [min] | MIC (Pseudomonas aeruginosa [20]) [µg/mL] | fractional inhibitory concentration index (FICI) (Pseudomonas aeruginosa [24]) | other results
COc1c(N2C[C@@H]3CCCN(CCCCCCCCCCCCO[C@@H]4[C@@H](O)[C@H](N)C[C@H](N)[C@H]4O[C@H]4O[C@H](CN)[C@@H](O)C[C@H]4N)[C@@H]3C2)c(F)cc2c(=O)c(C(=O)O)cn(C3CC3)c12.Cl.Cl.Cl.Cl.Cl | 0.063 - 78 | 0.004 - 0.01 | 0.08 | 128 | 0.06 | 0.25 | 32 | 0.06 - 0.07 | 0.19 | 0.13 | 0.25 | 32 | 0.02 | 0.07 | 0.13 | 0.008 - 0.02 | 0.03 - 0.04 | 14.585 | > 256 | 0.38 | fractional inhibitory concentration index (FICI) (Enterobacter cloacae [19]): 0.19; MIC (Enterobacter cloacae [21]): 32 µg/mL; Activity (HEK293): Non-Toxic; MIC (Klebsiella pneumoniae [22]): > 256 µg/mL; fractional inhibitory concentration index (FICI) (Pseudomonas aeruginosa [23]): 0.05; fractional inhibitory concentration index (FICI) (Pseudomonas aeruginosa [25]): 0.13 - 0.16; fractional inhibitory concentration index (FICI) (Klebsiella pneumoniae [26]): 0.002 - 0.006; MIC (Pseudomonas aeruginosa [27]): 128 µg/mL
Cl.Cl.Cl.Cl.Cl.NC[C@H]1O[C@H](O[C@H]2[C@H](OCCCCCCCCCCCCN3CCN(c4cc5c(cc4F)c(=O)c(C(=O)O)cn5C4CC4)CC3)[C@@H](O)[C@H](N)C[C@@H]2N)[C@H](N)C[C@@H]1O | 0.063 - 0.07 | 0.008 - 0.016 | – | – | 0.023 | – | 64 | – | – | – | – | – | 0.039 | 0.047 | – | – | 0.031 - 0.063 | 14.945 | > 128 | 0.047 | fractional inhibitory concentration index (FICI) (Enterobacter cloacae [19]): 0.125; MIC (Enterobacter cloacae [21]): 32 µg/mL; Activity (HEK293): Non-Toxic; MIC (Klebsiella pneumoniae [22]): > 128 µg/mL; fractional inhibitory concentration index (FICI) (Pseudomonas aeruginosa [23]): 0.039; fractional inhibitory concentration index (FICI) (Klebsiella pneumoniae [26]): <=0.039
Cl.Cl.Cl.Cl.Cl.Cl.NC[C@H]1O[C@H](O[C@H]2[C@H](OCCCCCCCCCCN3CCN(Cc4cccc5ccccc45)CC3)[C@@H](O)[C@H](N)C[C@@H]2N)[C@H](N)C[C@@H]1O | – | 0.004 - 0.006 | 0.063 - 0.07 | > 512 | – | 0.38 | 256 | 0.016 - 0.023 | 0.19 | 0.05 | 0.05 | 32 | – | 0.02 | 0.09 | 0.02 | 0.016 - 0.031 | 12.917 | > 512 | 0.09 | fractional inhibitory concentration index (FICI) (Pseudomonas aeruginosa [25]): 0.09; MIC (Pseudomonas aeruginosa [27]): 512 µg/mL
